Experimental data taken from paper PMC8511081 (European journal of medicinal chemistry, 2021).
“Also recorded” adds a separate entry of the source.

What was measured:
[1] = molecular target: T1, human sGC with ferric heme (Fe3+-sGC) (Homo sapiens, UniProt Q02153); assay: cGMP-forming activity of purified sGC with ferric heme; type: biochemical; conditions: for shape of the activation curve: dose-dependent activation of sGC with ferric heme, Fig. 3; for activation of Fe3+-sGC: 100 μM, Fig. 2B
T1 sequence (Q02153 1-619): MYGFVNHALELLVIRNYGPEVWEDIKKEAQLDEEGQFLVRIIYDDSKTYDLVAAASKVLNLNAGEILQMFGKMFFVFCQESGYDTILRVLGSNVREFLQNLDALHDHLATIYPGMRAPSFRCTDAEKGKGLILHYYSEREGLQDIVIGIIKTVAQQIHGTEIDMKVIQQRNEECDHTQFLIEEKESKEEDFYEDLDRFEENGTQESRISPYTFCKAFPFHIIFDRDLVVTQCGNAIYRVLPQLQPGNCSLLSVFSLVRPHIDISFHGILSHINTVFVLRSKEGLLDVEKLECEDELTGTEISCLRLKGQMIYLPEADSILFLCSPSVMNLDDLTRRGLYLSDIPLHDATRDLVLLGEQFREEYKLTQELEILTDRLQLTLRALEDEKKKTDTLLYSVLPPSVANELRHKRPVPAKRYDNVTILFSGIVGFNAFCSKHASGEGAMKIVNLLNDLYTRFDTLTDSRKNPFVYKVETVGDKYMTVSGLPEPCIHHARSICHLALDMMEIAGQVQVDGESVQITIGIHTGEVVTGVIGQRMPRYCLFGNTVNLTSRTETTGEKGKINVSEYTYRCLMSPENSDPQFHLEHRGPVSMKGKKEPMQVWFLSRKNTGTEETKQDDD
T1 sequence (Q02108 1-690 partner): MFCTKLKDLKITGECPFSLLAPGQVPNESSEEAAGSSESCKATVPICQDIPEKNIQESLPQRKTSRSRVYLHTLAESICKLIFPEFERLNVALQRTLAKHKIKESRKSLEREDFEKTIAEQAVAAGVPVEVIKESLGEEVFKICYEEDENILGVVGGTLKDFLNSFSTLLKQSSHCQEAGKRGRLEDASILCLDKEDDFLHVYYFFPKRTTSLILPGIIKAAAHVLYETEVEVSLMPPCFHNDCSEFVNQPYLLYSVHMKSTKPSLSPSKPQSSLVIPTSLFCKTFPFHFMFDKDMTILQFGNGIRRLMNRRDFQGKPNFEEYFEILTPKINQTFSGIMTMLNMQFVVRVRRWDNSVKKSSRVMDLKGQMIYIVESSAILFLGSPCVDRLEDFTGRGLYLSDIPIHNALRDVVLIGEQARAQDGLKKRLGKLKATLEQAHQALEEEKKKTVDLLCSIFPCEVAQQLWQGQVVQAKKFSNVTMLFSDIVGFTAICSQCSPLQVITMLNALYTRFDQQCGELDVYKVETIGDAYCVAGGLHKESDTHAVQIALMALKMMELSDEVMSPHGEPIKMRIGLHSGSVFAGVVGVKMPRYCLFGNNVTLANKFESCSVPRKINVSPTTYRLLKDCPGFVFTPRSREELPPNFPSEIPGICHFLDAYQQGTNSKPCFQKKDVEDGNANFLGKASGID

sGC [2] = molecular target: T2, sGC (Homo sapiens, UniProt Q02153); type: biochemical; conditions: 100 μM screening on Fe2+-sGC and Fe3+-sGC (Fig. 2)
T2 sequence (Q02153 1-619): T1 sequence (Q02153 1-619)
T2 sequence (Q02108 1-690 partner): T1 sequence (Q02108 1-690 partner)
Method in brief: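 Human α1/β1 sGC from Sf9 cells was purified on DEAE, Ni-agarose and gel filtration. The ferric form was made by adding 10 μM ODQ at pre-incubation. Then 15 min at 37 °C with 1 mM GTP/[α-32P]GTP; zinc carbonate stop; [32P]cGMP measured.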

sGC [3] = conditions: cited from earlier work
[4] = molecular target: T3, human sGC with ferrous heme (Fe2+-sGC) (Homo sapiens, UniProt Q02153); assay: cGMP-forming activity of purified sGC with ferrous heme; type: biochemical; conditions: 100 μM, Fig. 2A
T3 sequence (Q02153 1-619): T1 sequence (Q02153 1-619)
T3 sequence (Q02108 1-690 partner): T1 sequence (Q02108 1-690 partner)
Method in brief: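 Ferrous-heme human α1/β1 sGC, expressed in Sf9 cells and purified through DEAE, Ni-agarose and Superdex 200. Reaction started at 37 °C with 1 mM GTP/[α-32P]GTP (~100000 cpm) for 15 min. Stopped by zinc carbonate precipitation; [32P]cGMP formed.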

Structure (SMILES)	shape of the activation curve [1]	sGC activation (sGC [2])	activation of Fe3+-sGC [1]	further results
Cc1ccc(C)c(OCCCCC(=O)O)c1 [Compound 4c, 5-(2,5-dimethylphenoxy)pentanoic acid]	typical S-shaped pattern	activated both Fe^2+-sGC and Fe^3+-sGC	–	–
O=C(O)CCCCN(CCc1ccccc1OCc1ccc(CCc2ccccc2)cc1)Cc1ccc(C(=O)O)cc1 [cinaciguat]	–	–	–	estimated EC50 (sGC [3]): low nanomolar range
O=C(O)CCCCCOc1ccccc1 [Compound 8b, 6-phenoxyhexanoic acid]	–	does not activate sGC	–	–
Cc1ccc(C)c(OCC(=O)O)c1 [Compound 4a, 2-(2,5-dimethylphenoxy)acetic acid]	–	not conducive to sGC activation	–	–
Cc1ccc(C)c(N(CCCC(C)(C)C(=O)O)C(=O)CCCC(=O)O)c1 [Compound 10e, 5-(4-carboxy-N-(2,5-dimethylphenyl)butanamido)-2,2-dimethylpentanoic acid]	–	–	weak, yet statistically significant activation	–
Cc1ccc(C)c(N(CCCC(C)(C)C(=O)O)C(=O)CCCCC(=O)O)c1 [Compound 10f, 6-((4-carboxy-4-methylpentyl)(2,5-dimethylphenyl)amino)-6-oxohexanoic acid]	–	–	weak, yet statistically significant activation	–
Cc1ccc(C)c(OCCCC(=O)O)c1 [Compound 4b, 4-(2,5-dimethylphenoxy)butanoic acid]	–	not conducive to sGC activation	–	–
CCCCCCC(CCCOc1cc(C)ccc1C)C(=O)O (centres unmarked) [Compound 15b, 2-(3-(2,5-dimethylphenoxy)propyl)octanoic acid]	bell-shaped curve	activated both Fe^2+-sGC and Fe^3+-sGC	–	–
CCC(CCCOc1cc(C)ccc1C)C(=O)O (centres unmarked) [Compound 15a, 5-(2,5-dimethylphenoxy)-2-ethylpentanoic acid]	–	–	significantly hampered the activation	activation of Fe2+-sGC [4]: blocked the activation
Cc1ccc(C)c(NCCCC(C)(C)C(=O)O)c1 [Compound 7a, 5-((2,5-dimethylphenyl)amino)-2,2-dimethylpentanoic acid]	typical S-shaped pattern	activated both Fe^2+-sGC and Fe^3+-sGC	–	–
Cc1ccc(C)c(N(CCCC(C)(C)C(=O)O)C(=O)CCC(=O)O)c1 [Compound 10d, 5-(3-carboxy-N-(2,5-dimethylphenyl)propanamido)-2,2-dimethylpentanoic acid]	–	–	weak, yet statistically significant activation	–
Cc1ccc(C(C)C)c(OCCCC(C)(C)C(=O)O)c1 [Compound 7c, 5-(2-isopropyl-5-methylphenoxy)-2,2-dimethylpentanoic acid]	bell-shaped curve	activated both Fe^2+-sGC and Fe^3+-sGC; also recorded: well tolerated	–	–
Cc1ccc(C)c(N(CCCC(C)(C)C(=O)O)C(=O)CCCCC(=O)N(CCCC(C)(C)C(=O)O)c2cc(C)ccc2C)c1 [Compound 11, 5,5’-(adipoylbis((2,5-dimethylphenyl)azanediyl))bis(2,2-dimethyl-pentanoic acid)]	typical S-shaped pattern	activated both Fe^2+-sGC and Fe^3+-sGC; also recorded: exhibited sGC activation	–	–
Cc1ccc(C)c(OCCCCCC(=O)O)c1 [Compound 4d, 6-(2,5-dimethylphenoxy)hexanoic acid]	typical S-shaped pattern	activated both Fe^2+-sGC and Fe^3+-sGC	diminished	activation of Fe2+-sGC [4]: tolerated
